Experimental data from ChEMBL document CHEMBL4402601, “Discovery of a Silicon-Containing Pan-Genotype Hepatitis C Virus NS5A Inhibitor” (J Med Chem, 2020).

How the values were obtained:
Hepatitis C virus [1] = test: Antiviral activity against Hepatitis C virus subtype 1a H77 subgenomic replicon expressing NS5A infected in human HuH7 cells assessed as reduction in viral replication incubated for 3 days by luciferase reporter gene assay; assay type: functional, organism-based, Hepacivirus hominis; conditions: subtype 1a H77, Huh-7, 72 h
Method in brief: (§1)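 HCV replicon cell assay; inhibition of replication read as decrease in luciferase signal. Percent inhibition computed at each compound concentration; EC50 (pM) from nonlinear regression fit to a 4-parameter logistic equation. Values are means of triplicate wells, with each experiment run at least twice.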

Hepatitis C virus [2] = test: Antiviral activity against Hepatitis C virus subtype 1b Con1 subgenomic replicon expressing NS5A infected in human HuH7 cells assessed as reduction in viral replication incubated for 3 days by luciferase reporter gene assay; assay type: functional, organism-based, Hepacivirus hominis; conditions: subtype 1b Con1, Huh-7, 72 h; method in brief: as §1
Hepatitis C virus [3] = test: Antiviral activity against Hepatitis C virus subtype 2a subgenomic replicon expressing NS5A infected in human HuH7 cells assessed as reduction in viral replication incubated for 3 days by luciferase reporter gene assay; assay type: functional, organism-based, Hepacivirus hominis; conditions: Huh-7, 72 h
Hepatitis C virus [4] = test: Antiviral activity against Hepatitis C virus subtype 1a H77 subgenomic replicon expressing NS5A L31M mutant infected in human HuH7 cells assessed as reduction in viral replication incubated for 3 days by luciferase reporter gene assay; assay type: functional, organism-based, Hepacivirus hominis; conditions: subtype 1a H77, Huh-7, 72 h
Method in brief: (§2)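 NS5A resistance-associated variants introduced into GT1a-H77 or GT1b-Con1 replicons. In transient assays, each variant replicon was electroporated into a Huh-7-derived cell line. Inhibition measured as drop in luciferase signal. Percent inhibition computed per concentration; EC50 from 4-parameter logistic nonlinear fit. Fold resistance is variant EC50 relative to the matching reference replicon.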

Hepatitis C virus [5] = test: Antiviral activity against Hepatitis C virus subtype 1a H77 subgenomic replicon expressing NS5A L31V mutant infected in human HuH7 cells assessed as reduction in viral replication incubated for 3 days by luciferase reporter gene assay; assay type: functional, organism-based, Hepacivirus hominis; conditions: subtype 1a H77, Huh-7, 72 h; method in brief: as §2
Hepatitis C virus [6] = test: Antiviral activity against Hepatitis C virus subtype 1a H77 subgenomic replicon expressing NS5A Y93N mutant infected in human HuH7 cells assessed as reduction in viral replication incubated for 3 days by luciferase reporter gene assay; assay type: functional, organism-based, Hepacivirus hominis; conditions: subtype 1a H77, Huh-7, 72 h; method in brief: as §2
Hepatitis C virus [7] = test: Antiviral activity against Hepatitis C virus subtype 1b Con1 replicon expressing NS5A Y93H mutant infected in human HuH7 cells assessed as reduction in viral replication incubated for 3 days by luciferase reporter gene assay; assay type: functional, organism-based, Hepacivirus hominis; conditions: subtype 1b Con1, Huh-7, 72 h; method in brief: as §2
Hepatitis C virus [8] = test: Antiviral activity against Hepatitis C virus subtype 1b Con1 replicon expressing NS5A L31W mutant infected in human HuH7 cells assessed as reduction in viral replication incubated for 3 days by luciferase reporter gene assay; assay type: functional, organism-based, Hepacivirus hominis; conditions: subtype 1b Con1, Huh-7, 72 h; method in brief: as §2
Hepatitis C virus [9] = test: Antiviral activity against Hepatitis C virus subtype 1b Con1 replicon expressing NS5A L31V mutant infected in human HuH7 cells assessed as reduction in viral replication incubated for 3 days by luciferase reporter gene assay; assay type: functional, organism-based, Hepacivirus hominis; conditions: subtype 1b Con1, Huh-7, 72 h; method in brief: as §2
Hepatitis C virus [10] = test: Resistance index, ratio of EC50 for Hepatitis C virus subtype 1a H77 subgenomic replicon expressing NS5A M28T mutant infected in human HuH7 cells to EC50 for Hepatitis C virus subtype 1a H77 subgenomic replicon expressing NS5A infected in human HuH7 cells; assay type: functional, Hepacivirus hominis
Hepatitis C virus [11] = test: Resistance index, ratio of EC50 for Hepatitis C virus subtype 1a H77 subgenomic replicon expressing NS5A Q30E mutant infected in human HuH7 cells to EC50 for Hepatitis C virus subtype 1a H77 subgenomic replicon expressing NS5A infected in human HuH7 cells; assay type: functional, Hepacivirus hominis
Hepatitis C virus [12] = test: Resistance index, ratio of EC50 for Hepatitis C virus subtype 1b Con1 subgenomic replicon expressing NS5A L31V mutant infected in human HuH7 cells to EC50 for Hepatitis C virus subtype 1b Con1 subgenomic replicon expressing NS5A infected in human HuH7 cells; assay type: functional, Hepacivirus hominis
[13] = Volume of distribution in mouse at 2 mg/kg, iv by UPLC-MS/MS analysis; assay type: ADME, organism-based; conditions: in vivo
Method in brief: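 Mice fasted overnight, given a single 2 mg/kg iv dose. Vehicle was the oral formulation (2:2:96 alcohol:Tween 80:glucose injection) diluted 2.5-fold with 10% glucose injection. Plasma concentrations measured by UPLC-MS/MS.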

[14] = Clearance in mouse plasma at 2 mg/kg, iv by UPLC-MS/MS analysis; assay type: ADME, organism-based
Method in brief: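 Overnight-fasted mice dosed iv once at 2 mg/kg. Vehicle was 2:2:96 (v/v) alcohol : Tween 80 : glucose injection diluted 2.5 times with 10% glucose injection. Plasma concentration measured by UPLC-MS/MS.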

[15] = Tmax in mouse at 10 mg/kg, po by UPLC-MS/MS analysis; assay type: ADME, organism-based; conditions: in vivo
Method in brief: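 Mice fasted overnight, given a single 10 mg/kg oral dose in 2:2:96 (v/v) alcohol:Tween 80:glucose injection. Plasma concentrations measured by UPLC-MS/MS.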

[16] = Oral bioavailability in mouse at 10 mg/kg by UPLC-MS/MS analysis; assay type: ADME, organism-based; conditions: in vivo
Method in brief: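 Overnight-fasted mice given a single 10 mg/kg oral dose in 2:2:96 (v/v) alcohol : Tween 80 : glucose injection. Plasma levels by UPLC-MS/MS. Bioavailability derived against a 2 mg/kg iv arm using the same formulation diluted 2.5 times with 10% glucose injection.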

[17] = Drug distribution in mouse plasma at 10 mg/kg, po incubated for 0.5 hrs by UPLC-MS/MS analysis; assay type: ADME, organism-based
Method in brief: (§3)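 Oral dosing in mice and rats; compound measured in plasma and liver by UPLC-MS/MS at each time point, n = 3 (mean ± SD). LPR is mean liver concentration divided by mean plasma concentration.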

[18] = Drug distribution in mouse plasma at 10 mg/kg, po incubated for 24 hrs by UPLC-MS/MS analysis; assay type: ADME, organism-based; method in brief: as §3
[19] = Drug distribution in rat plasma at 10 mg/kg, po incubated for 3 hrs by UPLC-MS/MS analysis; assay type: ADME, organism-based; method in brief: as §3
[20] = Drug distribution in mouse liver at 10 mg/kg, po incubated for 0.5 hrs by UPLC-MS/MS analysis; assay type: ADME, organism-based; conditions: read-out: Drug uptake; method in brief: as §3
[21] = Drug distribution in mouse liver at 10 mg/kg, po incubated for 24 hrs by UPLC-MS/MS analysis; assay type: ADME, organism-based; conditions: read-out: Drug uptake; method in brief: as §3
[22] = Drug distribution in rat liver at 10 mg/kg, po incubated for 3 hrs by UPLC-MS/MS analysis; assay type: ADME, organism-based; conditions: read-out: Drug uptake; method in brief: as §3
[23] = Drug distribution in rat liver at 10 mg/kg, po incubated for 8 hrs by UPLC-MS/MS analysis; assay type: ADME, organism-based; conditions: read-out: Drug uptake; method in brief: as §3
[24] = Ratio of drug distribution in mouse liver to drug distribution in mouse plasma measured after 0.5 hrs by UPLC-MS/MS analysis; assay type: ADME, cell-free; method in brief: as §3
[25] = Toxicity in mouse assessed as reduction in body weight at 300 mg/kg, po administered for 14 days and measured on day 14; assay type: organism-based; conditions: in vivo, 336 h
Method in brief: (§4)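 Mice randomised after acclimation into two groups of 5 males and 5 females. Compound at 300 mg/kg or vehicle alone given once daily by oral gavage for 14 days. Clinical signs observed daily. Body weight and food intake recorded on day 1, then twice weekly. Animals killed after the 14th dose.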

[26] = Toxicity in mouse assessed as effect on hematological parameters at 300 mg/kg, po administered for 14 days and measured on day 14; assay type: organism-based; conditions: in vivo, 336 h; method in brief: as §4
[27] = Toxicity in mouse assessed as effect on hepatological parameters at 300 mg/kg, po administered for 14 days and measured on day 14; assay type: organism-based; conditions: in vivo, 336 h; method in brief: as §4
Hepatitis C virus [28] = test: Antiviral activity against Hepatitis C virus subtype 5a subgenomic replicon expressing NS5A infected in human HuH7 cells assessed as reduction in viral replication incubated for 3 days by luciferase reporter gene assay; assay type: functional, organism-based, Hepacivirus hominis; conditions: Huh-7, 72 h

**Q.** With `COC(=O)N[C@H](C(=O)N1CCC[C@H]1C(=O)Nc1ccc([C@@H]2CC[C@@H](c3ccc(NC(=O)[C@@H]4CCCN4C(=O)[C@@H](NC(=O)OC)[C@@H](C)OC)cc3)N2c2cc(F)c(N3CC[Si](C)(C)CC3)c(F)c2)cc1)[C@@H](C)OC` as the compound, how does the EC50 (Hepatitis C virus [1]) read?
**A.** 1.2 pM

**Q.** And the EC50 (Hepatitis C virus [2])?
**A.** 1.7 pM

**Q.** What about the EC50 (Hepatitis C virus [3]) of the same compound?
**A.** 0.38 pM

**Q.** What about the EC50 (Hepatitis C virus [4]) of the same compound?
**A.** 12.2 pM

**Q.** What about the EC50 (Hepatitis C virus [5]) of the same compound?
**A.** 27 pM

**Q.** What about the EC50 (Hepatitis C virus [6]) of the same compound?
**A.** > 250 pM

**Q.** What about the EC50 (Hepatitis C virus [7]) of the same compound?
**A.** 20.4 pM

**Q.** What about the EC50 (Hepatitis C virus [8]) of the same compound?
**A.** 19.1 pM

**Q.** And the EC50 (Hepatitis C virus [9])?
**A.** 3.81 pM

**Q.** And the “Ratio EC50” value (Hepatitis C virus [10])?
**A.** 1.9

**Q.** And the “Ratio EC50” value (Hepatitis C virus [11])?
**A.** 175

**Q.** And the “Ratio EC50” value (Hepatitis C virus [12])?
**A.** 2.3

**Q.** And the Vd [13]?
**A.** 1.56 L/kg

**Q.** What about the clearance [14] of the same compound?
**A.** 1.67 mL/min/kg

**Q.** And the Tmax [15]?
**A.** 7.3 h

**Q.** What about the bioavailability [16] of the same compound?
**A.** 7.2%

**Q.** And the concentration at 0.5 h [17]?
**A.** 160 ng/mL

**Q.** What about the concentration at 24 h [18] of the same compound?
**A.** 58.6 ng/mL

**Q.** What about the concentration at 3 h [19] of the same compound?
**A.** 45.2 ng/mL

**Q.** What about the concentration at 0.5 h [20] of the same compound?
**A.** 436 ng/g

**Q.** And the concentration at 24 h [21]?
**A.** 625 ng/g

**Q.** What about the concentration at 3 h [22] of the same compound?
**A.** 1110 ng/g

**Q.** What about the concentration at 8 h [23] of the same compound?
**A.** 293 ng/g

**Q.** What about the Kp at 0.5 h [24] of the same compound?
**A.** 8.8

**Q.** What about the Activity [25] of the same compound?
**A.** Non-Toxic

**Q.** And the Activity [26]?
**A.** Non-Toxic

**Q.** And the Activity [27]?
**A.** Non-Toxic

**Q.** And the EC50 (Hepatitis C virus [28])?
**A.** 1.6 pM
